In the library only some 2.1% were active in any assay of this set; here they are far more common.
CAL PDZ FP-1: blocks peptide binding to human CAL PDZ domain; AID 504414; inhibition, % at 20 µM; 0.02% of 330,000 active; Q9HD26; purified CAL PDZ, TMR-peptide fluorescence polarization, 1 h;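 active = highest replicate inhibition of at least 40%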
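Material: tagged CAL PDZ protein CerCALP, purified; buffer or medium: sodium phosphate/NaCl buffer pH 7.4 with TCEP, IgG, Thesit; also added: fluorescent TMR peptide probe; schedule: 1 h incubation at room temperature before polarization reading; technique: fluorescence polarization from S- and P-plane intensities, G-factor corrected; control set: unlabelled peptide and DMSO controls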
SR-BI HDL uptake: inhibitors of mouse SR-BI mediated HDL lipid uptake. ldlA[mSR-BI] CHO cells, DiI-HDL uptake fluorescence, 3 h. inhibition, % at 12.5 µM. 0.96% of 320,000 active. Q61009;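 active = mean replicate inhibition of at least 70% and a set share of replicates each scoring 70 or more; inconclusive = meets just one of the two criteria; inactive = fails both criteria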
Target sequence (Q61009 whole entry, looked up): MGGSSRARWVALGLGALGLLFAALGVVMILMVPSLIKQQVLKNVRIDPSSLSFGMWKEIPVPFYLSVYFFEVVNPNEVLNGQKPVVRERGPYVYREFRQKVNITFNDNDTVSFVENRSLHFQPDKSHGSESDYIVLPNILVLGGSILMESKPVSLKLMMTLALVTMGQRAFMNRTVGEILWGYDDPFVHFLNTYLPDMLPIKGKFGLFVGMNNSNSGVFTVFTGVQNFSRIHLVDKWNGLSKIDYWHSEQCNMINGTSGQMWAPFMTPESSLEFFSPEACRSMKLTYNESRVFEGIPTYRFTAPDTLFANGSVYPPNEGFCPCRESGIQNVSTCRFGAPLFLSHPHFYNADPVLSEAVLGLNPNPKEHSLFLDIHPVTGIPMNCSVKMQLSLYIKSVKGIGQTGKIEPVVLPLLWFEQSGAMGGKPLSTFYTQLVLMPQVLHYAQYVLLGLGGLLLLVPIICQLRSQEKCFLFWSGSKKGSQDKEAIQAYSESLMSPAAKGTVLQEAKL
miR-122 sensor: miR-122 inhibition in Huh7 cells. Huh7 miR-122 Renilla luciferase sensor, 48 h; neutral wells = 0, positive control = 100. activation (reporter increase), % at 12.5 µM. 0.3% of 340,000 active. AID 602342;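 active = mean replicate activation score at least 90 and every replicate individually at or above 90; inconclusive = only one of the two criteria met; inactive = neither criterion met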;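 note: higher luciferase means less miR-122 activity so hits act as miR-122 inhibitors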
CAL PDZ FP-2: CAL PDZ (human) peptide binding inhibition | 0.92% of 300,000 active | purified CAL PDZ, TMR-peptide fluorescence polarization, 1 h | Q9HD26 | inhibition, % at 24.9 µM;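 active = mean inhibition of at least 30% with at least half of replicates also reaching 30%; inconclusive = no clear call, values can overlap the other calls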
ARNT TACC3 PPI: ARNT/TACC3 interaction disruption; inhibition, % at 9.99 µM; AlphaScreen His-ARNT PAS-B/GST-TACC3 binding, luminescence; TACC3 fragment carries E629A point mutation; 0.66% of 390,000 active;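 active = mean inhibition of replicates at least 50% and at least half of replicates each reaching 50%; inconclusive = half or more replicates reach 50% but mean below 50%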
SR-BI DiI-HDL act: activators of SR-BI mediated HDL lipid uptake; AID 504775; CHO ldlA[mSR-BI] cells, DiI-HDL uptake fluorescence, 3 h; 100 = double the neutral-control signal; activation, % at 12.5 µM; 0.096% of 320,000 active;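 active = mean replicate activation of at least 60% and every replicate at or above 60%; inconclusive = mean or all-replicate condition met, but not both; inactive = mean below 60% and not all replicates reaching 60%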
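Test system: SR-BI-overexpressing, LDLR-lacking CHO cells. Measured by: DiI fluorescence, bottom read. Medium: Ham's F12 with 0.5% BSA, HEPES 25 mM, pH 7.4. Timing: 3 h uptake period with compound, 37 °C.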
Of the large screens only hits and unclear results are named; the others gave an inactive call; [ ] = remark or other dose.

O=c1cc(NCc2ccccc2)nc2ccccn12	none (no result: miR-122 sensor)
COc1ccccc1C(=O)Nc1ccc2c(c1)C(=O)N(C)[C@@H]1CC[C@@H](CC(=O)NCCc3ccncc3)O[C@H]1CO2	none (no result: CAL PDZ FP-1, SR-BI HDL uptake, miR-122 sensor, CAL PDZ FP-2, SR-BI DiI-HDL act)
Cc1[nH][nH]c(=O)c1C(c1ccc(-c2cccc(Cl)c2)o1)c1c(C)[nH][nH]c1=O	ARNT TACC3 PPI 50
CC(=O)N/N=C(\C)CC(=O)Nc1cccc(C(F)(F)F)c1	none (no result: miR-122 sensor)
C[C@@H]1CN([C@@H](C)CO)C(=O)c2cc(N(C)C)ccc2O[C@@H]1CN(C)Cc1ccc(C(=O)Nc2ccccc2N)cc1	miR-122 sensor 254[16.7 µM] (no result: CAL PDZ FP-1, SR-BI HDL uptake, CAL PDZ FP-2, ARNT TACC3 PPI, SR-BI DiI-HDL act)
COc1ccc(-c2c(O)c(C#N)c(-c3ccccc3)n(-c3ccc(OC)cc3)c2=O)cc1	miR-122 sensor 97
Cc1nn2c(NCCCN(C)C)c3c(nc2c1-c1ccccc1)CCCC3	CAL PDZ FP-2 active (no result: miR-122 sensor)
C[C@H]1CN([C@@H](C)CO)C(=O)c2cc(-c3cccc(F)c3)cnc2O[C@H]1CN(C)Cc1cccc(F)c1	none (no result: CAL PDZ FP-1, SR-BI HDL uptake, CAL PDZ FP-2, ARNT TACC3 PPI, SR-BI DiI-HDL act)
O=C(/C=C1\NC2(CCCC2)Cc2ccccc21)C(=O)N/N=C/c1ccccc1O	SR-BI HDL uptake 114
COc1cc(/C=C(\C#N)c2nc3ccccc3[nH]2)ccc1Oc1ccc([N+](=O)[O-])cn1	SR-BI HDL uptake 74
Nc1nc(NCC2CCCO2)nc(Nc2cccc(F)c2)c1[N+](=O)[O-] (stereo not drawn)	CAL PDZ FP-2 79 (no result: miR-122 sensor)
C[C@@H](NC(=O)C[C@@H]1C=C[C@H](NC(=O)Cc2ccccn2)[C@@H](CO)O1)c1ccccc1	none (no result: CAL PDZ FP-1, SR-BI HDL uptake, miR-122 sensor, CAL PDZ FP-2, SR-BI DiI-HDL act)
O=C(C[C@@H]1C=C[C@@H](NC(=O)c2cccnc2)[C@H](CO)O1)NCc1ccc(Cl)c(Cl)c1	none (no result: CAL PDZ FP-1, SR-BI HDL uptake, CAL PDZ FP-2, SR-BI DiI-HDL act)
O=[N+]([O-])c1ccccc1/C=C/C=N/Nc1ccc(S(=O)(=O)Nc2ccc(Cl)cc2)cc1[N+](=O)[O-]	SR-BI HDL uptake 100
COc1cc(OC)cc(C(=O)NNC(=S)NC(=O)c2cccnc2)c1	CAL PDZ FP-2 61
Nc1ccc(-c2c3ccc(=O)cc-3oc3cc(O)ccc23)cc1C(=O)O	CAL PDZ FP-2 41.0 (no result: miR-122 sensor, ARNT TACC3 PPI)
COc1ccc(-c2cc(C(=O)N/N=C/c3ccc4c(c3)OCO4)c3ccccc3n2)c(OC)c1	none
COc1ccc(-n2nc(C(=O)NCC(=O)N3CCN(c4cccc(Cl)c4)CC3)c3ccccc3c2=O)c(OC)c1	none (no result: SR-BI HDL uptake, miR-122 sensor, CAL PDZ FP-2, SR-BI DiI-HDL act)
CCNC(=O)C[C@@H]1CC[C@H](NS(=O)(=O)c2ccc(C)cc2)[C@@H](CO)O1	none (no result: CAL PDZ FP-1, SR-BI HDL uptake, miR-122 sensor, CAL PDZ FP-2, SR-BI DiI-HDL act)
COc1ccc(/C=N/NC(=O)c2cc(-c3cccnc3)nc3ccccc23)c(OC)c1	SR-BI HDL uptake 74.0 (no result: miR-122 sensor)
C[C@H](CO)N1C[C@H](C)[C@@H](CN(C)Cc2ccc(C(=O)Nc3ccccc3N)cc2)Oc2ccc(N(C)C)cc2CC1=O	ARNT TACC3 PPI 45 (no result: CAL PDZ FP-1, SR-BI HDL uptake, CAL PDZ FP-2, SR-BI DiI-HDL act)
CCN1/C(=C/C(C)=O)Sc2ccc(OC)cc21	CAL PDZ FP-2 48
CCC(=O)Nc1ccc2c(c1)C(=O)N(C)C[C@@H](OC)[C@H](C)CN(Cc1ccccn1)[C@@H](C)CO2	none (no result: CAL PDZ FP-1, SR-BI HDL uptake, CAL PDZ FP-2, SR-BI DiI-HDL act)
CCN1C(=O)c2ccc(C(=O)Nc3ncc(C)s3)cc2C1=O	CAL PDZ FP-2 47 (no result: miR-122 sensor)
Cc1[nH]c2ccccc2c1C(c1ccccn1)N1CCCC1 (stereo not drawn)	none (no result: SR-BI HDL uptake, miR-122 sensor, SR-BI DiI-HDL act)
COC(=O)c1cc2n(n1)CCN(Cc1ccc(OC)cc1)C2=O	none
CCCCc1c(O)nc(SCC(=O)c2ccccc2)[nH]c1=O	SR-BI DiI-HDL act 71
C[C@@H]1CN([C@@H](C)CO)S(=O)(=O)c2ccc(C#CC3CC3)cc2O[C@H]1CN(C)C(=O)Cc1ccncc1	none (no result: CAL PDZ FP-1, SR-BI HDL uptake, CAL PDZ FP-2, SR-BI DiI-HDL act)
COc1cccc(Nc2nc(-c3cccc(N4C(=O)c5ccccc5C4=O)c3)cs2)c1	SR-BI HDL uptake 91
COc1cc(/C=N/NC(=O)C(=O)/C=C2\NC3(CCCC3)Cc3ccccc32)ccc1O	SR-BI HDL uptake inconclusive (no result: miR-122 sensor)
Cc1nn2c(NC(C)C)c3c(nc2c1-c1ccccc1)CCC3	SR-BI DiI-HDL act 104.2 (no result: miR-122 sensor, CAL PDZ FP-2)

Screens deposited in PubChem by Broad Institute.
